Converted amounts (≈) assume the structure as drawn.
What was measured:
Format in all cases: functional
Streptococcus pneumoniae [1] = assay: Antibacterial activity against erythromycin-susceptible Streptococcus pneumoniae 07H252 by broth microdilution method
Summary of the method: (§1)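 Strains were ATCC reference strains or clinical isolates from China's national antimicrobial resistance surveillance network (MOHNARIN). In vitro activity was measured by broth microdilution following NCCLS recommendations. Results are reported as minimum inhibitory concentration (MIC) in mg/L.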

Staphylococcus aureus [2] = assay: Antibacterial activity against methicillin-susceptible Staphylococcus aureus ATCC 29213 by broth microdilution method; summary of the method: as §1
Staphylococcus aureus [3] = assay: Antibacterial activity against methicillin-susceptible Staphylococcus aureus ANS46 by broth microdilution method; summary of the method: as §1
[4] = test system: Staphylococcus epidermidis; assay: Antibacterial activity against methicillin-susceptible Staphylococcus epidermidis 07C134 by broth microdilution method
Summary of the method: (§2)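 Clinical isolates were supplied by China's Ministry of Health National Antimicrobial Resistance Investigation Net (MOHNARIN). Activity was reported as minimum inhibitory concentration (MIC), determined by broth microdilution following NCCLS recommendations.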

[5] = test system: Staphylococcus epidermidis; assay: Antibacterial activity against methicillin-susceptible Staphylococcus epidermidis 07T202 by broth microdilution method; summary of the method: as §1
[6] = test system: Staphylococcus epidermidis; assay: Antibacterial activity against methicillin-resistant Staphylococcus epidermidis 07R066 by broth microdilution method; summary of the method: as §2
[7] = test system: Staphylococcus epidermidis; assay: Antibacterial activity against methicillin-resistant Staphylococcus epidermidis 07A066 by broth microdilution method; summary of the method: as §2
Streptococcus pyogenes [8] = assay: Antibacterial activity against erythromycin-susceptible Streptococcus pyogenes 07U084 by broth microdilution method; summary of the method: as §1
Streptococcus pyogenes [9] = assay: Antibacterial activity against erythromycin-susceptible Streptococcus pyogenes 07U086 by broth microdilution method; summary of the method: as §1
Streptococcus pyogenes [10] = assay: Antibacterial activity against erythromycin-resistant Streptococcus pyogenes 03-233 by broth microdilution method; summary of the method: as §2
Streptococcus pyogenes [11] = assay: Antibacterial activity against erythromycin-resistant Streptococcus pyogenes 01-533 by broth microdilution method; summary of the method: as §2
Streptococcus pneumoniae [12] = assay: Antibacterial activity against erythromycin-susceptible Streptococcus pneumoniae ATCC 49619 by broth microdilution method; summary of the method: as §1
Streptococcus pneumoniae [13] = assay: Antibacterial activity against erythromycin-resistant Streptococcus pneumoniae 07D201 by broth microdilution method; summary of the method: as §2
Streptococcus pneumoniae [14] = assay: Antibacterial activity against erythromycin-resistant Streptococcus pneumoniae 07P390 by broth microdilution method; summary of the method: as §2
Haemophilus influenzae [15] = assay: Antibacterial activity against erythromycin-susceptible Haemophilus influenzae ATCC 49247 by broth microdilution method; summary of the method: as §1
Haemophilus influenzae [16] = assay: Antibacterial activity against erythromycin-susceptible Haemophilus influenzae 07O114 by broth microdilution method; summary of the method: as §1
Haemophilus influenzae [17] = assay: Antibacterial activity against erythromycin-susceptible Haemophilus influenzae 07O339 by broth microdilution method; summary of the method: as §1
Haemophilus influenzae [18] = assay: Antibacterial activity against erythromycin-susceptible Haemophilus influenzae 07O394 by broth microdilution method; summary of the method: as §1

| Structure (SMILES) | MIC (Streptococcus pneumoniae [1]) | MIC (Staphylococcus aureus [2]) | MIC (Staphylococcus aureus [3]) | MIC [4] | MIC [5] | MIC [6] | MIC [7] | MIC (Streptococcus pyogenes [8]) | MIC (Streptococcus pyogenes [9]) | MIC (Streptococcus pyogenes [10]) | MIC (Streptococcus pyogenes [11]) | MIC (Streptococcus pneumoniae [12]) | MIC (Streptococcus pneumoniae [13]) | MIC (Streptococcus pneumoniae [14]) | MIC (Haemophilus influenzae [15]) | MIC (Haemophilus influenzae [16]) | MIC (Haemophilus influenzae [17]) | MIC (Haemophilus influenzae [18]) |
| --- | --- | --- | --- | --- | --- | --- | --- | --- | --- | --- | --- | --- | --- | --- | --- | --- | --- | --- |
| CC[C@H]1OC(=O)[C@H](C)C(=O)[C@H](C)[C@@H](O[C@@H]2O[C@H](C)C[C@H](N(C)C)[C@H]2O)[C@@](C)(OC)C[C@@H](C)C(=O)[C@H](C)[C@H]2N(CCCSc3nnnn3C)C(=O)O[C@]12C | 8 µg/mL (≈ 10.4 µM) | 0.25 µg/mL (≈ 0.325 µM) | > 32 µg/mL | 0.25 µg/mL (≈ 0.325 µM) | > 32 µg/mL | > 32 µg/mL | 1 µg/mL (≈ 1.3 µM) | 0.062 µg/mL (≈ 0.0806 µM) | 0.062 µg/mL (≈ 0.0806 µM) | > 32 µg/mL | 1 µg/mL (≈ 1.3 µM) | 0.031 µg/mL (≈ 0.0403 µM) | > 32 µg/mL | 0.5 µg/mL (≈ 0.65 µM) | 8 µg/mL (≈ 10.4 µM) | 8 µg/mL (≈ 10.4 µM) | 8 µg/mL (≈ 10.4 µM) | 8 µg/mL (≈ 10.4 µM) |
| CC[C@H]1OC(=O)[C@H](C)C(=O)[C@H](C)[C@@H](O[C@@H]2O[C@H](C)C[C@H](N(C)C)[C@H]2O)[C@@](C)(OC)C[C@@H](C)C(=O)[C@H](C)[C@H]2N(CCCSc3nnnn3-c3ccccc3)C(=O)O[C@]12C | 1 µg/mL (≈ 1.2 µM) | 0.25 µg/mL (≈ 0.301 µM) | > 32 µg/mL | 0.5 µg/mL (≈ 0.602 µM) | > 32 µg/mL | 0.25 µg/mL (≈ 0.301 µM) | 0.5 µg/mL (≈ 0.602 µM) | 0.125 µg/mL (≈ 0.15 µM) | 0.125 µg/mL (≈ 0.15 µM) | > 32 µg/mL | 2 µg/mL (≈ 2.41 µM) | 0.125 µg/mL (≈ 0.15 µM) | > 32 µg/mL | 0.5 µg/mL (≈ 0.602 µM) | 16 µg/mL (≈ 19.3 µM) | 16 µg/mL (≈ 19.3 µM) | 32 µg/mL (≈ 38.5 µM) | 32 µg/mL (≈ 38.5 µM) |
| CC[C@H]1OC(=O)[C@H](C)C(=O)[C@H](C)[C@@H](O[C@@H]2O[C@H](C)C[C@H](N(C)C)[C@H]2O)[C@@](C)(OC)C[C@@H](C)C(=O)[C@H](C)[C@H]2N(CCCSc3nccs3)C(=O)O[C@]12C | 0.5 µg/mL (≈ 0.649 µM) | 0.125 µg/mL (≈ 0.162 µM) | > 32 µg/mL | 0.125 µg/mL (≈ 0.162 µM) | > 32 µg/mL | 0.062 µg/mL (≈ 0.0805 µM) | 0.125 µg/mL (≈ 0.162 µM) | ≤ 0.016 µg/mL | ≤ 0.016 µg/mL | > 32 µg/mL | 0.5 µg/mL (≈ 0.649 µM) | 0.031 µg/mL (≈ 0.0403 µM) | > 32 µg/mL | 0.25 µg/mL (≈ 0.325 µM) | 4 µg/mL (≈ 5.19 µM) | 4 µg/mL (≈ 5.19 µM) | 4 µg/mL (≈ 5.19 µM) | 4 µg/mL (≈ 5.19 µM) |
| CC[C@H]1OC(=O)[C@H](C)C(=O)[C@H](C)[C@@H](O[C@@H]2O[C@H](C)C[C@H](N(C)C)[C@H]2O)[C@@](C)(OC)C[C@@H](C)C(=O)[C@H](C)[C@H]2N(CCCSc3nc(-c4ccccc4)c(-c4ccccc4)o3)C(=O)O[C@]12C |  | 4 µg/mL (≈ 4.41 µM) | > 16 µg/mL | 4 µg/mL (≈ 4.41 µM) | > 16 µg/mL | 4 µg/mL (≈ 4.41 µM) | 2 µg/mL (≈ 2.21 µM) | 0.5 µg/mL (≈ 0.552 µM) | 0.5 µg/mL (≈ 0.552 µM) |  |  | 1 µg/mL (≈ 1.1 µM) |  |  | > 16 µg/mL | > 16 µg/mL | > 16 µg/mL | > 16 µg/mL |
| CC[C@H]1OC(=O)[C@H](C)C(=O)[C@H](C)[C@@H](O[C@@H]2O[C@H](C)C[C@H](N(C)C)[C@H]2O)[C@@](C)(OC)C[C@@H](C)C(=O)[C@H](C)[C@H]2N(CCCSc3nncs3)C(=O)O[C@]12C | 2 µg/mL (≈ 2.59 µM) | 0.25 µg/mL (≈ 0.324 µM) | > 16 µg/mL | 0.25 µg/mL (≈ 0.324 µM) | > 16 µg/mL | 0.5 µg/mL (≈ 0.648 µM) | 0.25 µg/mL (≈ 0.324 µM) | 0.062 µg/mL (≈ 0.0804 µM) | 0.062 µg/mL (≈ 0.0804 µM) | > 16 µg/mL | 1 µg/mL (≈ 1.3 µM) | ≤ 0.016 µg/mL | > 16 µg/mL | 0.5 µg/mL (≈ 0.648 µM) | 2 µg/mL (≈ 2.59 µM) | 2 µg/mL (≈ 2.59 µM) | 2 µg/mL (≈ 2.59 µM) | 2 µg/mL (≈ 2.59 µM) |
| CCCc1cnc(SCCCN2C(=O)O[C@]3(C)[C@@H](CC)OC(=O)[C@H](C)C(=O)[C@H](C)[C@@H](O[C@@H]4O[C@H](C)C[C@H](N(C)C)[C@H]4O)[C@@](C)(OC)C[C@@H](C)C(=O)[C@H](C)[C@@H]23)nc1 |  | 0.5 µg/mL (≈ 0.62 µM) | > 16 µg/mL | 0.5 µg/mL (≈ 0.62 µM) | > 16 µg/mL | 0.5 µg/mL (≈ 0.62 µM) | 1 µg/mL (≈ 1.24 µM) | 0.125 µg/mL (≈ 0.155 µM) | 0.125 µg/mL (≈ 0.155 µM) |  |  | 0.125 µg/mL (≈ 0.155 µM) |  |  | 16 µg/mL (≈ 19.8 µM) | 16 µg/mL (≈ 19.8 µM) | 16 µg/mL (≈ 19.8 µM) | 16 µg/mL (≈ 19.8 µM) |
| CC[C@H]1OC(=O)[C@H](C)C(=O)[C@H](C)[C@@H](O[C@@H]2O[C@H](C)C[C@H](N(C)C)[C@H]2O)[C@@](C)(OC)C[C@@H](C)C(=O)/C(C)=C/[C@]1(C)OC(=O)NCCCSc1nc2cc([N+](=O)[O-])ccc2[nH]1 |  | 1 µg/mL (≈ 1.18 µM) | > 16 µg/mL | 1 µg/mL (≈ 1.18 µM) | > 16 µg/mL | 1 µg/mL (≈ 1.18 µM) | 1 µg/mL (≈ 1.18 µM) | 0.125 µg/mL (≈ 0.147 µM) | 0.125 µg/mL (≈ 0.147 µM) |  |  | 0.125 µg/mL (≈ 0.147 µM) |  |  | 16 µg/mL (≈ 18.9 µM) | 16 µg/mL (≈ 18.9 µM) | > 16 µg/mL | > 16 µg/mL |
| CC[C@H]1OC(=O)[C@H](C)C(=O)[C@H](C)[C@@H](O[C@@H]2O[C@H](C)C[C@H](N(C)C)[C@H]2O)[C@@](C)(OC)C[C@@H](C)C(=O)[C@H](C)[C@H]2N(CCCSc3ccccn3)C(=O)O[C@]12C |  | 0.125 µg/mL (≈ 0.164 µM) | > 16 µg/mL | 0.125 µg/mL (≈ 0.164 µM) | > 16 µg/mL | 0.125 µg/mL (≈ 0.164 µM) | 0.125 µg/mL (≈ 0.164 µM) | 0.016 µg/mL (≈ 0.0209 µM) | 0.016 µg/mL (≈ 0.0209 µM) |  |  | 0.016 µg/mL (≈ 0.0209 µM) |  |  | 8 µg/mL (≈ 10.5 µM) | 8 µg/mL (≈ 10.5 µM) | 4 µg/mL (≈ 5.24 µM) | 8 µg/mL (≈ 10.5 µM) |
| CC[C@H]1OC(=O)[C@H](C)C(=O)[C@H](C)[C@@H](O[C@@H]2O[C@H](C)C[C@H](N(C)C)[C@H]2O)[C@@](C)(OC)C[C@@H](C)C(=O)[C@H](C)[C@H]2N(CCCSc3nc4ccccc4[nH]3)C(=O)O[C@]12C |  | 0.125 µg/mL (≈ 0.156 µM) | > 16 µg/mL | 0.062 µg/mL (≈ 0.0772 µM) | > 16 µg/mL | 0.062 µg/mL (≈ 0.0772 µM) | 0.125 µg/mL (≈ 0.156 µM) | 0.016 µg/mL (≈ 0.0199 µM) | 0.016 µg/mL (≈ 0.0199 µM) |  |  | 0.016 µg/mL (≈ 0.0199 µM) |  |  | 4 µg/mL (≈ 4.98 µM) | 2 µg/mL (≈ 2.49 µM) | 2 µg/mL (≈ 2.49 µM) | 2 µg/mL (≈ 2.49 µM) |
| CC[C@H]1OC(=O)[C@H](C)C(=O)[C@H](C)[C@@H](O[C@@H]2O[C@H](C)C[C@H](N(C)C)[C@H]2O)[C@@](C)(OC)C[C@@H](C)C(=O)[C@H](C)[C@H]2N(CCCSc3nc4cc(OC)ccc4s3)C(=O)O[C@]12C |  | 0.5 µg/mL (≈ 0.588 µM) | > 16 µg/mL | 0.25 µg/mL (≈ 0.294 µM) | 16 µg/mL (≈ 18.8 µM) | 0.25 µg/mL (≈ 0.294 µM) | 0.5 µg/mL (≈ 0.588 µM) | 0.062 µg/mL (≈ 0.0729 µM) | 0.062 µg/mL (≈ 0.0729 µM) |  |  | 0.125 µg/mL (≈ 0.147 µM) |  |  | 16 µg/mL (≈ 18.8 µM) | 16 µg/mL (≈ 18.8 µM) | 16 µg/mL (≈ 18.8 µM) | 16 µg/mL (≈ 18.8 µM) |
